# Measured values taken from ChEMBL document CHEMBL1132295, “Novel euglycemic and hypolipidemic agents. 4. Pyridyl- and quinolinyl-containing thiazolidinediones” (1999).
# Key:
# Mus musculus [1] = assay: Compound was administered at a dose of 100 mg/kg/day to evaluate the percentage reduction in plasma glucose(PG) after 6 days of treatment in db/db mice via oral gavage.; format: functional
# Method in brief: (§1)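 Male C57BL/KsJ-db/db mice, 8 weeks old, 4–6 per group, given compound orally once daily for 6 days; vehicle controls received 0.5% CMC (10 mL/kg); rosiglitazone 30 mg/kg as standard. On the last day, retro-orbital blood was taken 1 h post-dose. Plasma glucose and triglyceride were measured by kits. % reduction = [1 − (TT/OT)/(TC/OC)] × 100, using day-0 and control values; mean ± SE, ANOVA, P<0.05.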
# Mus musculus [2] = assay: Compound was administered at a dose of 100 mg/kg/day to evaluate the percentage reduction in plasma triglyceride (TG) after 6 days of treatment in db/db mice via oral gavage.; format: functional; method in brief: as §1
# Mus musculus [3] = assay: Compound was administered at a dose of 30 mg/kg/day to evaluate the percentage reduction in plasma triglyceride (TG) after 6 days of treatment in db/db mice via oral gavage.; format: functional; method in brief: as §1
# Mus musculus [4] = assay: Percentage reduction in plasma glucose after 6 days p.o. dosing at 30 mg/kg in db/db mice.; format: functional; details: route oral; method in brief: as §1
# Mus musculus [5] = assay: Compound was administered at a dose of 100 mg/kg/day to evaluate the percentage reduction in plasma glucose(PG) after 6 days of treatment in db/db mice via oral gavage; Not significant.; format: functional, organism-based; method in brief: as §1
# Mus musculus [6] = assay: Compound was administered at a dose of 3 mg/kg/day to evaluate the percentage reduction in plasma glucose(PG) after 14 days of treatment in db/db mice via oral gavage.
# Mus musculus [7] = assay: Compound was administered at a dose of 1 mg/kg/day to evaluate the percentage reduction in plasma glucose(PG) after 14 days of treatment in ob/ob mice via oral gavage.
# Mus musculus [8] = assay: Compound was administered at a dose of 3 mg/kg/day to evaluate the percentage reduction in plasma triglyceride (TG) after 14 days of treatment in db/db mice via oral gavage.
# Mus musculus [9] = assay: Compound was administered at a dose of 10 mg/kg/day to evaluate the percentage reduction in plasma glucose(PG) after 14 days of treatment in ob/ob mice via oral gavage.
# Mus musculus [10] = assay: Compound was administered at a dose of 10 mg/kg/day to evaluate the percentage reduction in plasma glucose(PG) after 14 days of treatment in db/db mice via oral gavage.
# Mus musculus [11] = assay: Compound was administered at a dose of 10 mg/kg/day to evaluate the percentage reduction in plasma triglyceride (TG) after 14 days of treatment in db/db mice via oral gavage.
# Mus musculus [12] = assay: Compound was administered at a dose of 3 mg/kg/day to evaluate the percentage reduction in plasma glucose(PG) after 14 days of treatment in ob/ob mice via oral gavage.
# Mus musculus [13] = assay: Compound was administered at a dose of 30 mg/kg/day to evaluate the percentage reduction in plasma glucose(PG) after 14 days of treatment in ob/ob mice via oral gavage.
# Mus musculus [14] = assay: Compound was administered at a dose of 3 mg/kg/day to evaluate the percentage reduction in plasma triglyceride (TG) after 14 days of treatment in ob/ob mice via oral gavage.
# Mus musculus [15] = assay: Compound was administered at a dose of 30 mg/kg/day to evaluate the percentage reduction in plasma triglyceride (TG) after 14 days of treatment in ob/ob mice via oral gavage.
# Mus musculus [16] = assay: Compound was administered at a dose of 1 mg/kg/day to evaluate the percentage reduction in plasma triglyceride (TG) after 14 days of treatment in ob/ob mice via oral gavage.
# Mus musculus [17] = assay: Compound was administered at a dose of 10 mg/kg/day to evaluate the percentage reduction in plasma triglyceride (TG) after 14 days of treatment in ob/ob mice via oral gavage.
# Mus musculus [18] = assay: Compound was administered at a dose of 20 mg/kg/day to evaluate the percentage reduction in plasma glucose(PG) after 14 days of treatment in db/db mice via oral gavage.
# Mus musculus [19] = assay: Compound was administered at a dose of 20 mg/kg/day to evaluate the percentage reduction in plasma triglyceride (TG) after 14 days of treatment in db/db mice via oral gavage.
# Mus musculus [20] = assay: Compound was administered at a dose of 30 mg/kg/day to evaluate the percentage reduction in plasma triglyceride (TG) after 6 days of treatment in db/db mice via oral gavage; Not significant.; format: functional, organism-based; method in brief: as §1
compound,measurement,setting,value
O=C1NC(=O)/C(=C/c2ccc(OCC3CN(c4ccccn4)CCO3)cc2)S1 (stereo unspecified),Reduction,Mus musculus [1],55.25%
same,Reduction,Mus musculus [2],52.5%
Cc1cc(N2CCC[C@H]2COc2ccc(CC3SC(=O)[N-]C3=O)cc2)nc2ccccc12.[Na+] (stereo partly specified),Reduction,Mus musculus [3],58.5%
same,Reduction,Mus musculus [4],30.25%
O=C1NC(=O)/C(=C\c2ccc(OC[C@@H]3CCCN3c3ccccn3)cc2)S1,Reduction,Mus musculus [1],57%
same,Reduction,Mus musculus [2],77.75%
O=C1NC(=O)/C(=C/c2ccc(OCC3CCN(c4ccccn4)CC3)cc2)S1,Reduction,Mus musculus [5],Not significant
same,Reduction,Mus musculus [2],27.33%
O=C1[N-]C(=O)C(Cc2ccc(OCC3CN(c4ccccn4)CCO3)cc2)S1.[Na+] (stereo unspecified),Reduction,Mus musculus [6],34.67%
same,Reduction,Mus musculus [7],30%
same,Reduction,Mus musculus [8],39.25%
same,Reduction,Mus musculus [9],39.8%
same,Reduction,Mus musculus [10],66%
same,Reduction,Mus musculus [11],39%
same,Reduction,Mus musculus [3],56.75%
same,Reduction,Mus musculus [12],35.6%
same,Reduction,Mus musculus [4],63.5%
O=C1NC(=O)C(Cc2ccc(OC[C@@H]3CCCN3c3ccc4ccccc4n3)cc2)S1 (stereo partly specified) [listing 1 of 2 here],Reduction,Mus musculus [3],49%
same,Reduction,Mus musculus [4],72.25%
Cl.O=C1NC(=O)C(Cc2ccc(OC[C@@H]3CCCN3c3ccccn3)cc2)S1 (stereo partly specified),Reduction,Mus musculus [3],50.5%
same,Reduction,Mus musculus [4],50.5%
O=C(O)/C=C\C(=O)O.O=C1NC(=O)/C(=C/c2ccc(OC[C@@H]3CCCN3c3ccccn3)cc2)S1,Reduction,Mus musculus [6],12.75%
same,Reduction,Mus musculus [7],52.4%
same,Reduction,Mus musculus [13],73%
same,Reduction,Mus musculus [8],75%
same,Reduction,Mus musculus [9],69.25%
same,Reduction,Mus musculus [10],49.6%
same,Reduction,Mus musculus [14],59%
same,Reduction,Mus musculus [15],68.5%
same,Reduction,Mus musculus [11],78.4%
same,Reduction,Mus musculus [3],66.4%
same,Reduction,Mus musculus [12],40.25%
same,Reduction,Mus musculus [16],65.75%
same,Reduction,Mus musculus [17],41.5%
same,Reduction,Mus musculus [4],63.6%
Cl.O=C1NC(=O)/C(=C/c2ccc(OCC3CN(c4ccccn4)CCO3)cc2)S1 (stereo unspecified),Reduction,Mus musculus [4],35.5%
O=C(O)/C=C\C(=O)O.O=C1NC(=O)C(Cc2ccc(OC[C@@H]3CCCN3c3ccccn3)cc2)S1 (stereo partly specified),Reduction,Mus musculus [6],8.5%
same,Reduction,Mus musculus [8],41.5%
same,Reduction,Mus musculus [18],41.25%
same,Reduction,Mus musculus [3],44.75%
same,Reduction,Mus musculus [19],34.5%
same,Reduction,Mus musculus [4],62.5%
Cl.O=C1NC(=O)/C(=C/c2ccc(OC[C@@H]3CCCN3c3ccccn3)cc2)S1,Reduction,Mus musculus [6],53.8%
same,Reduction,Mus musculus [7],18.8%
same,Reduction,Mus musculus [13],37.2%
same,Reduction,Mus musculus [9],42.4%
same,Reduction,Mus musculus [10],61%
same,Reduction,Mus musculus [14],39.33%
same,Reduction,Mus musculus [15],53%
same,Reduction,Mus musculus [11],43.8%
same,Reduction,Mus musculus [3],31.7%
same,Reduction,Mus musculus [12],50.2%
same,Reduction,Mus musculus [16],46.6%
same,Reduction,Mus musculus [17],35%
same,Reduction,Mus musculus [4],70.8%
O=C1NC(=O)C(Cc2ccc(OC[C@@H]3CCCN3c3ccc4ccccc4n3)cc2)S1 (stereo partly specified) [listing 2 of 2 here],Reduction,Mus musculus [20],Not significant
CN(CCOc1ccc(/C=C2\SC(=O)NC2=O)cc1)c1ccccn1,Reduction,Mus musculus [1],55.5%
same,Reduction,Mus musculus [2],35%
Cc1cc(N2CCC[C@H]2COc2ccc(CC3SC(=O)NC3=O)cc2)nc2ccccc12.Cl (stereo partly specified),Reduction,Mus musculus [3],42%
same,Reduction,Mus musculus [4],25.25%
CN(CCOc1ccc(CC2SC(=O)NC2=O)cc1)c1ccccn1 (stereo in doubt; form 1) [ROSIGLITAZONE],Reduction,Mus musculus [6],41.6%
same,Reduction,Mus musculus [8],47%
same,Reduction,Mus musculus [10],47.25%
same,Reduction,Mus musculus [11],35.25%
same,Reduction,Mus musculus [3],41%
same,Reduction,Mus musculus [4]; 30 mg/kg,64.6%
